Data: ChEMBL document CHEMBL5365541, “Designing peptide amphiphiles as novel antibacterials and antibiotic adjuvants against gram-negative bacteria” (Bioorg Med Chem, 2023)
In brackets after ≈: the same amount, converted by molar mass. Starred links: 1 amine or outer side, 2 acyl side, 3 side chain; linkers in the order of their positions; H or OH if unused. Non-standard residues stand in square brackets, D forms with d. Residues, ends and D or L forms follow the SMILES beside them. ξ: configuration not given here. X3 = CCCCCCCCCCCCCCCCCCN([C@@H](Cc1c[nH]cn1)C(=O)[*:2])[*:1]; ξDap = NCC(N)C(=O)O

Tests used:
[1] = tested on: Staphylococcus aureus; assay: Antibacterial activity against Methicillin-resistant Staphylococcus aureus JE2 infected in Galleria mellonella assessed as survival at 50 mg/kg measured after 4 days relative to control; type: functional; conditions: JE2, 96 h, time 4 day
In short: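 G. mellonella larvae injected with 10 µL MRSA JE2 at a pre-set infective dose (60-80% lethality within 48 h, not 100% within 24 h) into last left proleg; after 2 h, 10 µL peptide or antibiotic injected into last right proleg; larvae held at 37 °C, mortality recorded daily for 4 days; untreated infected and PBS-only larvae as controls.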

[2] = tested on: Escherichia coli; assay: Antibacterial activity against Escherichia coli K12 incubated for 20 to 24 hrs by broth microdilution method; type: functional; conditions: time 20-24 hrs
In short: (§1)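 Broth microdilution: colonies suspended directly to 1.5×10^8 CFU/mL (0.5 McFarland), then diluted in Mueller–Hinton broth to ~10^5 CFU/mL final. PA stock 1 mg/mL in water, pH 7, serially diluted in MHB. Plates incubated 20–24 h at 37 °C. MIC = lowest concentration inhibiting growth, read as OD600 with optional 1% TTC staining. Triplicate.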

[3] = Cytotoxicity against human HT-29 cells assessed as viable cells at 250 ug/ml incubated for 24 hrs at pH 7.4 by MTT assay; type: toxicity, cell-based; conditions: at 250 µg/mL, read-out: Activity
In short: (§2)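 HT-29 cells in McCoy's 5a with 10% FBS were seeded at 15,000 cells/well and grown 24 h at 37 °C, 10% CO2. Medium then changed to pH 7.4 or pH 6.5 (20 mM MOPS, acidified with HCl). Peptide added in 2-fold dilutions, 7.8–500 µg/mL, for 24 h. Wells washed and given fresh pH 7.4 medium. MTT (12 mM, 10 µL) added for 4 h, then SDS-HCl for 4 h; A570 read.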

[4] = tested on: Acinetobacter baumannii; assay: Antibacterial activity against Acinetobacter baumannii incubated for 20 to 24 hrs by broth microdilution method; type: functional; conditions: time 20-24 hrs; in short: as §1
[5] = Self assembly property of the compound assessed as formation of micelles at 1 mg/ml incubated overnight by transmission electron microscopy; type: physicochemical
In short: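 Samples were dissolved at 2 mM in water, pH 7, and left at room temperature overnight. Applied to copper grids for 5 min, blotted, and negatively stained with NanoVan for 30 s. Imaged by TEM at 120 kV.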

[6] = tested on: Staphylococcus aureus; assay: Antibacterial activity against methicillin-resistant Staphylococcus aureus 13C incubated for 20 to 24 hrs by broth microdilution method; type: functional; conditions: time 20-24 hrs
In short: (§3)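 Broth microdilution in MHB: direct colony suspension at 0.5 McFarland diluted to ~10^5 CFU/mL final; peptide stock 1 mg/mL in water at pH 7, serially diluted. Incubated 20-24 h at 37 °C; MIC taken as the lowest concentration inhibiting growth (OD 600 nm, 1% TTC stain); triplicate; vancomycin and gentamicin as positive controls.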

[7] = Retention time of the compound by RP-HPLC analysis; type: physicochemical
In short: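 Reverse-phase HPLC, linear gradient 0–100% acetonitrile in water with 0.1% TFA over 20 min; retention time recorded.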

[8] = tested on: HT-29; assay: Cytotoxicity against human HT-29 cells assessed as reduction in cell viability at 500 ug/ml incubated for 24 hrs at pH 6.5 by MTT assay; type: toxicity, cell-based; conditions: ht-29, pH 6.5, 24 h, dose 500 µg/ml; in short: as §2
[9] = tested on: Escherichia coli; assay: Ratio of MIC for Escherichia coli K12 at pH 5.5 to MIC for Escherichia coli K12 at pH 7.0
[10] = tested on: Staphylococcus aureus; assay: Ratio of MIC for methicillin-resistant Staphylococcus aureus JE2 at pH 5.5 to MIC for methicillin-resistant Staphylococcus aureus JE2 at pH 7.0
[11] = Self assembly property of the compound assessed as zeta potential at 250 ug/mL at pH 7 measured after 2 hrs; type: physicochemical; conditions: pH 7, 2 h, dose 250 µg/ml
In short: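 Peptide self-assembled at 1 mg/mL, pH 7, annealed 2 h at 80 °C, and aged overnight. Diluted to 250 µg/mL in water; zeta potential measured at 25 °C.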

[12] = Cytotoxicity against human HT-29 cells assessed as inhibition of cell growth incubated for 24 hrs at pH 7.4 by MTT assay; type: toxicity, cell-based; conditions: HT-29 cells, pH 7.4; in short: as §2
[13] = tested on: HT-29; assay: Cytotoxicity against human HT-29 cells assessed as loss of cell viability at 125 ug/ml incubated for 24 hrs at pH 7.4 by MTT assay; type: toxicity, cell-based; conditions: ht-29, pH 7.4, 24 h, at 125 µg/mL; in short: as §2
[14] = tested on: Staphylococcus aureus; assay: Antibacterial activity against methicillin-resistant Staphylococcus aureus JE2 incubated for 20 to 24 hrs by broth microdilution method; type: functional; conditions: time 20-24 hrs; in short: as §3
[15] = Cytotoxicity against human HT-29 cells assessed as inhibition of cell growth incubated for 24 hrs at pH 6.5 by MTT assay; type: toxicity, cell-based; conditions: HT-29 cells, pH 6.5; in short: as §2

CN[C@H](CC(C)C)C(=O)N[C@H]1C(=O)N[C@@H](CC(N)=O)C(=O)N[C@H]2C(=O)N[C@H]3C(=O)N[C@H](C(=O)N[C@H](C(=O)O)c4cc(O)cc(O)c4-c4cc3ccc4O)[C@H](O)c3ccc(c(Cl)c3)Oc3cc2cc(c3O[C@@H]2O[C@H](CO)[C@@H](O)[C@H](O)[C@H]2O[C@H]2C[C@](C)(N)[C@H](O)[C@H](C)O2)Oc2ccc(cc2Cl)[C@H]1O [VANCOMYCIN]
survival at 50 mg/kg [1]: 30% | MIC [2]: 128 µg/mL (≈ 88.3 µM)

CCCCCCCCCCCCCCCCCCN[C@@H](Cc1c[nH]cn1)C(=O)N[C@@H](Cc1c[nH]cn1)C(=O)NC(CN)C(=O)NC(CN)C(=O)NC(CN)C(=O)O (stereo partly specified) (H-[X3]H[ξDap][ξDap][ξDap]-OH)
viability at 24 h, 250 ug/ml [3]: 0% | MIC [4]: 64 µg/mL (≈ 79.7 µM) | Activity [5]: Active | MIC [6]: 32 µg/mL (≈ 39.8 µM) | Retention_time [7]: 14.4 min | Activity [8]: Non-Toxic | Ratio [9]: > 1 | MIC [2]: 64 µg/mL (≈ 79.7 µM) | Ratio [10]: > 1 | Activity [11]: 30.4 mV | IC50 at 24 h [12]: 126 µg/mL (≈ 157 µM) | Activity [13]: 100% | MIC [14]: 64 µg/mL (≈ 79.7 µM) | IC50 at 24 h [15]: 72.3 µg/mL (≈ 90 µM)
